Test results: ChEMBL document CHEMBL1158589, “Benzimidazole and imidazole inhibitors of histone deacetylases: Synthesis and biological activity” (Bioorg Med Chem Lett, 2010)
pEC50, pIC50: −log10 of the molar value.

How the values were obtained:
[1] = target: T1, Protein deacetylase HDAC6 (Homo sapiens, UniProt Q9UBN7); test: Inhibition of human recombinant HDAC6
T1 sequence (Q9UBN7 whole entry): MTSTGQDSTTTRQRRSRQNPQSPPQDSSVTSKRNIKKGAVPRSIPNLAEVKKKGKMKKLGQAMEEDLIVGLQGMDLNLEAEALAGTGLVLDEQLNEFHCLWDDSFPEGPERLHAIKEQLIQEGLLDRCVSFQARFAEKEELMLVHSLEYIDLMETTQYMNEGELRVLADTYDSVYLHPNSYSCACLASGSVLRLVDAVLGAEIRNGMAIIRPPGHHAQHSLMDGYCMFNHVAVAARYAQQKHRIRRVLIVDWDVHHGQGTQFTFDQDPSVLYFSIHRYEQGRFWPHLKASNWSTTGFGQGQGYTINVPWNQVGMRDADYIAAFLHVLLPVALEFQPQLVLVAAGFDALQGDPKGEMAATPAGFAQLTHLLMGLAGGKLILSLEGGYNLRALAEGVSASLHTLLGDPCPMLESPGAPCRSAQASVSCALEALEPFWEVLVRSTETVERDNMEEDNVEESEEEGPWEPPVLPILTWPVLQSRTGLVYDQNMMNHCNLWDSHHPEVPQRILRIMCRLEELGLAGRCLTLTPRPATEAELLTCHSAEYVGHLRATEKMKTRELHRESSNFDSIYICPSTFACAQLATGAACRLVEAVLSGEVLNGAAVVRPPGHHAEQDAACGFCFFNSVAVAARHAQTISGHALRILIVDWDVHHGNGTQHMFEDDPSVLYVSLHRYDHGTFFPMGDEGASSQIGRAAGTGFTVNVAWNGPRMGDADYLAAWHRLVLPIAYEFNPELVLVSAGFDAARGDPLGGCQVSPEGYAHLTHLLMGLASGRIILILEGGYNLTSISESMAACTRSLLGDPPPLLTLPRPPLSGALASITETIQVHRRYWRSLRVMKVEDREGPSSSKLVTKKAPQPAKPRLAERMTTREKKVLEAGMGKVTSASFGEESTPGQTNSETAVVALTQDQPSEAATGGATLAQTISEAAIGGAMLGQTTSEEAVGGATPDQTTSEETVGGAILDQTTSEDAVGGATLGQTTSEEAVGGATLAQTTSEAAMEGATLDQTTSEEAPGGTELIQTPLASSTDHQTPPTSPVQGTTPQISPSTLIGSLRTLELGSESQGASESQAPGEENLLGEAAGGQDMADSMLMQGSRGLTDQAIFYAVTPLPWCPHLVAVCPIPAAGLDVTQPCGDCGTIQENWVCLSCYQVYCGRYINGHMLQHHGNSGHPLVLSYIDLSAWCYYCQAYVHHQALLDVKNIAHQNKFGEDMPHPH
Method in brief: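 Purified recombinant human HDAC-2 or HDAC-6 at known enzyme concentration with tBOC(Ac)-Lys-AMC as substrate. IC50 is the mean of at least three experiments.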

Histone deacetylase 8 = target: T2, Histone deacetylase 8 (Homo sapiens, UniProt Q9BY41); test: Inhibition of human recombinant HDAC8
T2 sequence (Q9BY41 whole entry): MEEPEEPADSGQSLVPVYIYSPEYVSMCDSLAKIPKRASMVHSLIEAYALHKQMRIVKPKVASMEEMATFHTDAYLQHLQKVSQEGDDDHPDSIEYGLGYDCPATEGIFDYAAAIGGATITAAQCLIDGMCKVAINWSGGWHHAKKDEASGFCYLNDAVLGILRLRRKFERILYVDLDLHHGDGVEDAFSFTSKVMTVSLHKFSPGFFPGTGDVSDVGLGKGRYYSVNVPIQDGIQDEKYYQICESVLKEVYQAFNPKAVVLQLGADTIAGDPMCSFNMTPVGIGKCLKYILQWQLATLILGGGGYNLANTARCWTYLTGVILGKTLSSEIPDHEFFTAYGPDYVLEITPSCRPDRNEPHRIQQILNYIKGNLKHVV

A549 = test: Cytotoxicity against human A549 cells assessed as NADH level after 72 hrs by MTS cells; type: functional, cell-based; settings: A549, 72 h
Method in brief: (§1)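 Human A549 lung, HL60 leukemia and PC3 prostate cancer lines incubated with compound for 72 h. Viability read by MTS colorimetric assay from remaining NADH; EC50 calculated; mean of at least two experiments.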

HL-60 = test: Cytotoxicity against human HL60 cells assessed as NADH level after 72 hrs by MTS cells; type: functional, cell-based; settings: HL-60, 72 h; method in brief: as §1
PC-3 = test: Cytotoxicity against human PC3 cells assessed as NADH level after 72 hrs by MTS cells; type: functional, cell-based; settings: PC-3, 72 h; method in brief: as §1

Compound | pIC50 [1] | pIC50 (Histone deacetylase 8) | pEC50 (A549) | pEC50 (HL-60) | pEC50 (PC-3)
CCN(CC)CCn1c(-c2cccc(/C=C/C(=O)NO)c2)nc2ccccc21 | 7.10 | 7.20 | 5.40 | 6.10 | 5.92
O=C(/C=C/c1cccc(-c2nc3ccccc3n2C2CCCNC2)c1)NO (racemic) | 7.40 | 6.80 | 5.60 | 6.52 | 6.30
O=C(/C=C/c1cccc(-c2nc3ccccc3n2CCCc2ccccc2)c1)NO | 7.70 | 7.60 | 4.92 | 5.92 | 5.40
Cc1nc(-c2cccc(/C=C/C(=O)NO)c2)n(CCN2CCOCC2)c1C | 6.80 | 6.70 | < 4.30 | 5.80 | 5.30
O=C(/C=C/c1cccc(-c2nc3ccccc3n2CC2CCNCC2)c1)NO | 6.70 | 6.51 | < 4.30 | < 4.30 | < 4.30
O=C(/C=C/c1cccc(-c2nc3ccccc3n2CCN2CCCC2)c1)NO | – | 7.20 | 5.51 | 6.30 | 6.22
Cc1c(-c2ccccc2)nc(-c2cccc(/C=C/C(=O)NO)c2)n1[C@@H]1CCCN(C)C1 | 7.20 | 7.30 | 6.22 | 7.40 | 7.00
Cc1c(-c2ccccc2)nc(-c2cccc(/C=C/C(=O)NO)c2)n1[C@@H]1CCCN(C(C)C)C1 | 7.10 | 7.51 | 6.30 | 7.40 | 7.00
CCN1CCC[C@@H](n2c(-c3cccc(/C=C/C(=O)NO)c3)nc(C)c2-c2ccccc2)C1 | 7.10 | 7.30 | 6.52 | 7.40 | 7.10
CCN1CCC[C@H](n2c(-c3cccc(/C=C/C(=O)NO)c3)nc3ccccc32)C1 | 7.10 | 6.80 | 6.22 | 7.10 | 6.70
CN1CCCC(n2c(-c3cccc(/C=C/C(=O)NO)c3)nc3ccccc32)C1 (racemic) | 7.10 | 6.80 | 6.30 | 7.10 | 7.00
O=C(/C=C/c1cccc(-c2nc3ccccc3n2-c2ccc(Cl)cc2)c1)NO | 7.00 | 7.30 | 5.20 | 6.10 | 5.60
CC(C)N(CCn1c(-c2cccc(/C=C/C(=O)NO)c2)nc2ccccc21)C(C)C | 7.00 | 6.70 | 5.30 | 5.30 | 5.51
C[C@@H](c1ccccc1)n1c(-c2cccc(/C=C/C(=O)NO)c2)nc2ccccc21 | 7.20 | 7.80 | 4.51 | 5.51 | 4.80
Cc1c(-c2ccccc2)nc(-c2cccc(/C=C/C(=O)NO)c2)n1CCc1ccccc1 | 7.20 | 7.70 | 6.10 | 6.70 | 6.52
Cc1nc(-c2cccc(/C=C/C(=O)NO)c2)n(CCN2CCOCC2)c1-c1ccccc1 | 6.92 | 7.10 | 5.40 | 6.52 | 6.00
O=C(/C=C/c1cccc(-c2nc3ccccc3n2CCN2CCCCC2)c1)NO | 7.40 | 7.00 | 5.92 | 6.52 | 6.22
COc1ccc(-n2c(-c3cccc(/C=C/C(=O)NO)c3)nc3ccccc32)cc1 | 7.20 | 7.20 | 5.40 | 6.30 | 5.92
Cc1nc(-c2cccc(/C=C/C(=O)NO)c2)n([C@@H]2CCCN(C)C2)c1-c1ccccc1 | 7.10 | 7.00 | 6.40 | 7.52 | 7.00
CCN1CCC[C@@H](n2c(-c3cccc(/C=C/C(=O)NO)c3)nc(-c3ccccc3)c2C)C1 | 7.00 | 7.51 | 6.52 | 7.52 | 7.30

Compound | pIC50 [1] | pIC50 (Histone deacetylase 8) | pEC50 (A549) | pEC50 (HL-60) | pEC50 (PC-3)
Cc1nc(-c2cccc(/C=C/C(=O)NO)c2)n(CCN2CCOCC2)c1Cc1ccccc1 | 7.10 | 7.20 | 5.60 | 6.70 | 6.22
O=C(/C=C/c1cccc(-c2nc3ccccc3n2[C@H]2CCCNC2)c1)NO | 7.60 | 6.92 | 5.60 | 6.52 | 6.22
CN(C)CCn1c(-c2cccc(/C=C/C(=O)NO)c2)nc2ccccc21 | 7.10 | 6.80 | 5.10 | 6.00 | 5.60
CCN1CCC[C@@H](n2c(C)nc(C)c2-c2cccc(/C=C/C(=O)NO)c2)C1 | 6.40 | – | – | – | –
O=C(/C=C/c1cccc(-c2nc3ccccc3[nH]2)c1)NO | 7.00 | 7.20 | 4.60 | 5.51 | 5.00
Cc1c(Cc2ccccc2)nc(-c2cccc(/C=C/C(=O)NO)c2)n1CCN1CCOCC1 | 7.10 | 7.30 | 5.40 | 6.52 | 6.00
Cc1nc(-c2cccc(/C=C/C(=O)NO)c2)n(CCc2ccccc2)c1C | 7.20 | 7.51 | 6.40 | 7.10 | 6.70
O=C(/C=C/c1cccc(-c2nc3ccccc3n2CCN2CCOCC2)c1)NO | 6.80 | 6.40 | 4.60 | 5.92 | 5.30
CC(C)n1c(-c2cccc(/C=C/C(=O)NO)c2)nc2ccccc21 | 7.00 | 7.40 | 5.30 | 6.00 | 5.60
Cc1c(Cc2ccccc2)nc(-c2cccc(/C=C/C(=O)NO)c2)n1[C@@H]1CCCN(C)C1 | 7.20 | 7.10 | 6.70 | 7.70 | 7.00
Cc1nc(-c2cccc(/C=C/C(=O)NO)c2)n(CCc2ccccc2)c1-c1ccccc1 | 7.10 | 7.60 | 6.00 | 6.52 | 6.30
CCN1CCC[C@@H](n2c(Cc3ccccc3)nc(C)c2-c2cccc(/C=C/C(=O)NO)c2)C1 | 6.30 | 7.00 | – | – | –
Cc1c(Cc2ccccc2)nc(-c2cccc(/C=C/C(=O)NO)c2)n1CCc1ccccc1 | 7.20 | 7.80 | 6.10 | 6.70 | 6.30
Cc1nc(Cc2ccccc2)n(CCc2ccccc2)c1-c1cccc(/C=C/C(=O)NO)c1 | 7.20 | 7.20 | – | – | –
O=C(/C=C/c1cccc(-c2nc3ccccc3n2CCc2ccccc2)c1)NO | 7.51 | 7.60 | 5.60 | 6.52 | 6.40
Cc1nc(C)n(CCc2ccccc2)c1-c1cccc(/C=C/C(=O)NO)c1 | 6.92 | 7.00 | – | – | –
Cc1nc(-c2ccccc2)n(CCc2ccccc2)c1-c1cccc(/C=C/C(=O)NO)c1 | 7.10 | 7.30 | – | – | –
O=C(/C=C/c1cccc(-c2nc3ccccc3n2-c2ccccc2)c1)NO | – | 7.30 | 4.80 | 5.80 | 5.40
CCN1CCC[C@@H](n2c(-c3ccccc3)nc(C)c2-c2cccc(/C=C/C(=O)NO)c2)C1 | 6.20 | 6.40 | – | – | –
